Data published in ChEMBL document CHEMBL3853270, “Influence of Birch Bark Triterpenes on Keratinocytes and Fibroblasts from Diabetic and Nondiabetic Donors” (2016).
Active and inactive are the calls of the source. The rule behind the calls is not given here.

How the values were obtained:
Format in all cases: functional
[1] = test system: Fibroblast; assay: Effect on pro-inflammatory related gene expression in non-diabetic young human primary fibroblasts assessed as IL6 mRNA levels at 1.96 uM after 6 hrs by qPCR analysis
[2] = test system: Keratinocyte; assay: Effect on chemokines related gene expression in non-diabetic adult human primary keratinocytes assessed as IL8 mRNA levels at 1.96 uM after 6 hrs by qPCR analysis
[3] = test system: Keratinocyte; assay: Effect on pro-inflammatory related gene expression in diabetic adult human primary keratinocytes assessed as IL1B mRNA levels at 1.96 uM after 6 hrs by qPCR analysis
[4] = test system: Keratinocyte; assay: Effect on chemokines related gene expression in non-diabetic young human primary keratinocytes assessed as IL8 mRNA levels at 1.96 uM after 6 hrs by qPCR analysis
In short: (§1)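 Primary human keratinocytes (nondiabetic young or adult, diabetic adult donors) were exposed to compound for 6 h, with 0.1% DMSO as solvent control. Total RNA came from 400 000 cells per sample and was assayed on a Fluidigm Biomark high-throughput qPCR chip. Results are fold change vs solvent control, from 2−4 independent experiments on two donors per group, with SD. Groups were compared by one-way ANOVA with Bonferroni post-test.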

[5] = test system: Keratinocyte; assay: Effect on growth factor related gene expression in non-diabetic adult human primary keratinocytes assessed as GDF15 mRNA levels at 9.81 uM after 6 hrs by qPCR analysis; in short: as §1
[6] = test system: Fibroblast; assay: Effect on growth factor related gene expression in non-diabetic adult human primary fibroblasts assessed as VEGFA mRNA levels at 9.81 uM after 6 hrs by qPCR analysis
In short: (§2)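 Primary human dermal fibroblasts (young or adult nondiabetic, adult diabetic donor) were treated for 6 h against a 0.1% DMSO solvent control. RNA from 320 000 cells per sample was measured by Fluidigm Biomark high-throughput qPCR. Values are fold change relative to solvent control, from four independent experiments, with SD. One-way ANOVA with Bonferroni post-test was applied.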

[7] = test system: Keratinocyte; assay: Effect on AQP3 mRNA expression levels in non-diabetic young human primary keratinocytes at 1.96 uM after 6 hrs by qPCR analysis
In short: (§3)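 Primary keratinocytes from nondiabetic young and adult and diabetic adult donors; 400 000 cells per sample, 6 h exposure at 1.96 or 9.81 μM. RNA extracted and read on a high-throughput qPCR chip. Results are fold change versus 0.1% DMSO solvent control from 5−7 independent experiments over two donors per group, SD, one-way ANOVA with Bonferroni post-test.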

[8] = test system: Fibroblast; assay: Effect on chemokines related gene expression in non-diabetic young human primary fibroblasts assessed as IL8 mRNA levels at 9.81 uM after 6 hrs by qPCR analysis; in short: as §2
[9] = test system: Fibroblast; assay: Effect on MMP1 mRNA expression levels in non-diabetic young human primary fibroblasts at 9.81 uM after 6 hrs by qPCR analysis
In short: (§4)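 Primary dermal fibroblasts from one nondiabetic young, one nondiabetic adult and one diabetic adult donor; 320 000 cells per sample, 6 h at 1.96 or 9.81 μM. RNA measured on a high-throughput qPCR chip. Fold change versus 0.1% DMSO control, four independent experiments, SD, one-way ANOVA with Bonferroni post-test.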

[10] = test system: Keratinocyte; assay: Effect on MMP1 mRNA expression levels in diabetic adult human primary keratinocytes at 1.96 uM after 6 hrs by qPCR analysis; in short: as §3
[11] = test system: Keratinocyte; assay: Effect on antioxidant related gene expression in non-diabetic young human primary keratinocytes assessed as SOD2 mRNA levels at 9.81 uM after 6 hrs by qPCR analysis
[12] = Effect on wound healing activity in diabetic adult human primary keratinocytes assessed as upregulation of soluble E-selectin protein levels at 1.96 uM after 24 hrs by bead-based suspension array analysis; details: Keratinocyte
[13] = test system: Fibroblast; assay: Effect on pro-inflammatory related gene expression in diabetic adult human primary fibroblasts assessed as IL1R1 mRNA levels at 9.81 uM after 6 hrs by qPCR analysis; in short: as §2
[14] = test system: Keratinocyte; assay: Effect on cellular connection related gene expression in diabetic adult human primary keratinocytes assessed as GJB2 mRNA levels at 1.96 uM after 6 hrs by qPCR analysis
[15] = test system: Keratinocyte; assay: Effect on pro-inflammatory related gene expression in non-diabetic adult human primary keratinocytes assessed as TNF mRNA levels at 1.96 uM after 6 hrs by qPCR analysis
[16] = test system: Keratinocyte; assay: Effect on growth factor related gene expression in non-diabetic young human primary keratinocytes assessed as VEGFA mRNA levels at 1.96 uM after 6 hrs by qPCR analysis; in short: as §1
[17] = Effect on wound healing activity in non-diabetic adult human primary keratinocytes assessed as upregulation of RANTES protein levels at 1.96 uM after 24 hrs by bead-based suspension array analysis; details: Keratinocyte
[18] = test system: Fibroblast; assay: Effect on adhesion molecules related gene expression in diabetic adult human primary fibroblasts assessed as ICAM1 mRNA levels at 9.81 uM after 6 hrs by qPCR analysis
In short: (§5)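 Dermal fibroblasts from nondiabetic adult and diabetic adult donors, exposed for 6 h at 1.96 or 9.81 μM. ICAM-1 and VCAM-1 mRNA measured by standard qRT-PCR, n = 3. Fold change versus 0.1% DMSO control, SD, one-way ANOVA with Bonferroni post-test.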

[19] = test system: Keratinocyte; assay: Effect on antioxidant related gene expression in non-diabetic adult human primary keratinocytes assessed as SOD2 mRNA levels at 1.96 uM after 6 hrs by qPCR analysis
[20] = Effect on wound healing activity in diabetic adult human primary keratinocytes assessed as upregulation of TNFalpha protein levels at 1.96 uM after 24 hrs by bead-based suspension array analysis; details: Keratinocyte
[21] = test system: Fibroblast; assay: Effect on chemokines related gene expression in diabetic adult human primary fibroblasts assessed as WDR26 mRNA levels at 1.96 uM after 6 hrs by qPCR analysis
[22] = test system: Fibroblast; assay: Effect on adhesion molecules related gene expression in non-diabetic adult human primary fibroblasts assessed as VCAM1 mRNA levels at 9.81 uM after 6 hrs by qPCR analysis; in short: as §5
[23] = test system: Keratinocyte; assay: Effect on growth factor related gene expression in diabetic adult human primary keratinocytes assessed as VEGFA mRNA levels at 1.96 uM after 6 hrs by qPCR analysis; in short: as §1
[24] = test system: Fibroblast; assay: Effect on chemokines related gene expression in diabetic adult human primary fibroblasts assessed as IL8 mRNA levels at 1.96 uM after 6 hrs by qPCR analysis
[25] = test system: Keratinocyte; assay: Effect on pro-inflammatory related gene expression in non-diabetic young human primary keratinocytes assessed as IL1R1 mRNA levels at 9.81 uM after 6 hrs by qPCR analysis
[26] = test system: Fibroblast; assay: Effect on chemokines related gene expression in diabetic adult human primary fibroblasts assessed as CCL2 mRNA levels at 9.81 uM after 6 hrs by qPCR analysis
[27] = test system: Keratinocyte; assay: Effect on pro-inflammatory related gene expression in non-diabetic adult human primary keratinocytes assessed as IL1R1 mRNA levels at 9.81 uM after 6 hrs by qPCR analysis
[28] = test system: Fibroblast; assay: Effect on antiinflammatory related gene expression in diabetic adult human primary fibroblasts assessed as SOCS3 mRNA levels at 9.81 uM after 6 hrs by qPCR analysis; in short: as §4
[29] = test system: Fibroblast; assay: Effect on antioxidant related gene expression in non-diabetic adult human primary fibroblasts assessed as NFE2L2 mRNA levels at 1.96 uM after 6 hrs by qPCR analysis
[30] = Upregulation of wound healing activity related MCP1 protein levels in non-diabetic adult human primary keratinocytes at 1.96 uM after 24 hrs by bead-based suspension array analysis; details: Keratinocyte

C=C(C)[C@@H]1CC[C@]2(CO)CC[C@]3(C)[C@H](CC[C@@H]4[C@@]5(C)CC[C@H](O)C(C)(C)[C@@H]5CC[C@]43C)[C@@H]12 [BETULIN]
fold change (FC) [1]: 45
fold change (FC) [2]: 24.2
fold change (FC) [3]: 0.8
fold change (FC) [4]: 9.7
fold change (FC) [5]: 1
fold change (FC) [6]: 2
fold change (FC) [7]: 0.9
fold change (FC) [8]: 32
fold change (FC) [9]: 1
fold change (FC) [10]: 1.2
fold change (FC) [11]: 1.4
Activity [12]: Active
fold change (FC) [13]: 1.9
fold change (FC) [14]: 0.9
fold change (FC) [15]: 3.8
fold change (FC) [16]: 1.3
Activity [17]: Active
fold change (FC) [18]: 2.3
fold change (FC) [19]: 1.3
Activity [20]: Active
fold change (FC) [21]: 1.2
fold change (FC) [22]: 53.7
fold change (FC) [23]: 1.6
fold change (FC) [24]: 10.8
fold change (FC) [25]: 1
fold change (FC) [26]: 1.7
fold change (FC) [27]: 0.9
fold change (FC) [28]: 1.4
fold change (FC) [29]: 1.3
Activity [30]: Active
